Consider six compounds from ChEMBL document CHEMBL1143876, “Synthesis, analgesic, anti-inflammatory, and antimicrobial activity of some novel pyrimido[4,5-b]quinolin-4-ones” (2008).

For assay [1], the system named is Pseudomonas aeruginosa. The experiment in a line: Antimicrobial activity against Pseudomonas aeruginosa. The assay is classed as functional. The method in brief:
(§1)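 MIC found by disk diffusion using disks carrying varying amounts of compound per disk, in DMSO. Incubated 24–28 h at 37 °C for bacteria and 5 days at 28 °C for Candida. MIC given in µg/disk.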

Assay [2] relates to Klebsiella pneumoniae. As to the kind of experiment: Antimicrobial activity against Klebsiella pneumoniae. The class given is functional. The procedure, abridged: as §1
In assay [3] the test system is Mus musculus. The experiment in a line: Analgesic activity against acetic acid-induced abdominal constriction in Swiss albino mouse at 15 mg/kg, po after 20 mins by writhing test. The assay is classed as functional, Abdomen. The method in brief:
(§2)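 Mice of both sexes, 25–30 g, dosed orally in 10% v/v Tween 80 in water. Test agents were given at 15 mg/kg and acetylsalicylic acid at 100 mg/kg. 30 min later, 0.7% acetic acid (10 ml/kg) ip. Writhes counted over 20 min; six per group. % protection = (control mean − treated mean)/control mean ×100; means ± SE.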
(In writhing tests, fewer writhes than in controls are read as antinociception.)

Assay [4] concerns Escherichia coli. The experiment in a line: Antimicrobial activity against Escherichia coli at 50 ug/disk after 24 to 28 hrs. The class given is functional. The following applies: read-out: IZ. The method in brief: (§3)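 Agar disk diffusion: 5 mm paper disks loaded with 50 µg/disk in DMSO. Inhibition zones read after 24–28 h at 37 °C for bacteria, or 5 days at 28 °C for clinical Candida isolates grown on Sabouraud dextrose agar. Zone graded 6–10 mm slight, 11–15 mm moderate, >15 mm high. Reference disks: nalidixic acid 30 µg, nystatin 100 U.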

In assay [5] the test system is Klebsiella pneumoniae. As to the kind of experiment: Antimicrobial activity against Klebsiella pneumoniae at 50 ug/disk after 24 to 28 hrs. The class given is functional. The following applies: read-out: IZ. The method in brief: as §3
The subject of assay [6] is Mus musculus. As to the kind of experiment: Analgesic activity in Swiss albino mouse assessed as reaction time at 15 mg/kg, po after 90 mins by hot plate test. The assay is classed as functional. The method in brief: (§4)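 Mice of both sexes, 25–30 g, on a hot plate at 53 ± 0.5 °C; reaction time taken to hind-paw lick or jump, 60 s cut-off. Baseline read before dosing. Oral dosing in 10% v/v Tween 80 in water: test agents 15 mg/kg, acetylsalicylic acid 100 mg/kg. Re-read at 15, 30, 60 and 90 min; means ± SE.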
(In general: In hot-plate and tail-flick tests a longer latency is read as antinociception.)

The subject of assay [7] is Mus musculus. The experiment in a line: Analgesic activity against acetic acid-induced abdominal constriction in Swiss albino mouse at 15 mg/kg, po after 20 mins by writhing test relative to acetylsalicylic acid. The class given is functional, Abdomen. The procedure, abridged:
as §2

In assay [8] the test system is Escherichia coli. The experiment in a line: Antimicrobial activity against Escherichia coli. The class given is functional. The procedure, abridged:
as §1

Assay [9] deals with Staphylococcus aureus. The experiment in a line: Antimicrobial activity against Staphylococcus aureus at 50 ug/disk after 24 to 28 hrs. The class given is functional. To be noted: read-out: IZ. The method in brief:
as §3

The subject of assay [10] is Staphylococcus aureus. As to the kind of experiment: Antimicrobial activity against Staphylococcus aureus. The assay is classed as functional. The procedure, abridged: as §1
The test system of assay [11] is Pseudomonas aeruginosa. As to the kind of experiment: Antimicrobial activity against Pseudomonas aeruginosa at 50 ug/disk after 24 to 28 hrs. The assay is classed as functional. The following applies: read-out: IZ. The method in brief:
as §3

Assay [12] concerns Mus musculus. The experiment in a line: Analgesic activity in Swiss albino mouse assessed as reaction time at 15 mg/kg, po after 60 mins by hot plate test. The class given is functional. The method in brief: as §4
Assay [13] deals with Mus musculus. As to the kind of experiment: Analgesic activity in Swiss albino mouse assessed as reaction time at 15 mg/kg, po after 30 mins by hot plate test. The class given is functional. The procedure, abridged: as §4
Another assay concerns Nakaseomyces glabratus. The experiment in a line: Antimicrobial activity against Candida glabrata at 50 ug/disk after 5 days. The class given is functional. The following applies: 120 h, read-out: IZ. The procedure, abridged:
as §3

Another assay relates to Candida albicans. The experiment in a line: Antimicrobial activity against Candida albicans at 50 ug/disk after 5 days. The following applies: 120 h, read-out: IZ. The class given is functional. The method in brief:
as §3

The test system of assay [14] is Rattus norvegicus. The experiment in a line: Antiinflammatory activity against carrageenan-induced paw edema in Sprague-Dawley rat at 15 mg/kg, po after 3 hrs. The class given is functional. The method in brief:
(§5)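 Adult male rats, 150–180 g, six per group. Oral dose 1 h before 0.1 ml 1% carrageenin sc into the left hind footpad: test agents 15 mg/kg as suspension, indomethacin 10 mg/kg; vehicle 10% Tween 80. Paw volume by plethysmometer before injection, then hourly for 4 h. Edema % = (Vt−Vc)/Vc; inhibition % = (Ec−Et)/Ec. Potency taken relative to indomethacin. Means ± SE.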

Assay [15] has as its system Rattus norvegicus. The experiment in a line: Antiinflammatory activity against carrageenan-induced paw edema in Sprague-Dawley rat at 15 mg/kg, po after 2 hrs. The class given is functional. The method in brief: as §5
(In general: In the carrageenan paw model, swelling and tenderness develop within hours.)

Assay [16] has as its system Rattus norvegicus. The experiment in a line: Antiinflammatory activity against carrageenan-induced paw edema in Sprague-Dawley rat at 15 mg/kg, po after 4 hrs. The class given is functional. The method in brief: as §5
The test system of assay [17] is Rattus norvegicus. As to the kind of experiment: Antiinflammatory activity against carrageenan-induced paw edema in Sprague-Dawley rat at 15 mg/kg, po relative to indomethacin after 4 hrs. The assay is classed as functional. The method in brief: as §5
The test system of assay [18] is Rattus norvegicus. The experiment in a line: Antiinflammatory activity against carrageenan-induced paw edema in Sprague-Dawley rat at 15 mg/kg, po relative to indomethacin after 1 hr. The class given is functional. The procedure, abridged: as §5
The subject of assay [19] is Rattus norvegicus. As to the kind of experiment: Antiinflammatory activity against carrageenan-induced paw edema in Sprague-Dawley rat at 15 mg/kg, po relative to indomethacin after 3 hrs. The class given is functional. The procedure, abridged:
as §5

The test system of assay [20] is Rattus norvegicus. As to the kind of experiment: Antiinflammatory activity against carrageenan-induced paw edema in Sprague-Dawley rat at 15 mg/kg, po relative to indomethacin after 2 hrs. The assay is classed as functional. The method in brief: as §5
Assay [21] concerns Rattus norvegicus. As to the kind of experiment: Antiinflammatory activity against carrageenan-induced paw edema in Sprague-Dawley rat at 15 mg/kg, po after 1 hr. The assay is classed as functional. The method in brief:
as §5

As usually defined, the inhibition in vivo is the relative decrease from the control value, in per cent. The low end stands for little suppression, the high end for strong suppression.

Molecules are shown by their SMILES.

For `Nn1c(-c2ccccc2)cn2c(=O)c3c(-c4ccccc4)c4c(nc3nc12)CCCC4`, the MIC in the assay with Pseudomonas aeruginosa [1], against Klebsiella pneumoniae [2], with Escherichia coli [8] and with Staphylococcus aureus [10] was 20 µg throughout. Further, the Activity in the assay on Mus musculus [3] is on record as 37.1%; in the assay on Mus musculus [7], 71.76%. For the same compound, the zone of inhibition at 50 µg/disc is 21 mm with Escherichia coli [4], 22 mm in the assay on Klebsiella pneumoniae [5], 19 mm in the assay on Staphylococcus aureus [9] and 23 mm in the assay with Pseudomonas aeruginosa [11]. Further, the Time with Mus musculus [6] was 10.67 s; with Mus musculus [12] it was 11.41 s; in the assay with Mus musculus [13], 9.42 s.

As for `O=c1[nH]c(N/N=C\c2ccccc2)nc2nc3c(c(-c4ccccc4)c12)CCCC3`, the zone of inhibition at 50 µg/disc with Nakaseomyces glabratus came out at 7 mm; with Candida albicans, 7 mm; in the assay on Escherichia coli [4], 15 mm; in the assay on Klebsiella pneumoniae [5], 18 mm; in the assay on Staphylococcus aureus [9] it was 16 mm; in the assay with Pseudomonas aeruginosa [11], 14 mm. Also, the results for the Activity with Mus musculus [3] and in the assay with Mus musculus [7] were 34.9% and 67.51%, respectively. Further, the values for the Time with Mus musculus [6], with Mus musculus [12] and in the assay with Mus musculus [13] were 12.68 s, 12.52 s and 10.08 s, respectively.

Regarding `Nc1n[nH]c2nc3nc4c(c(-c5ccccc5)c3c(=O)n12)CCCC4`, the inhibition in vivo at 15 mg/kg turned out to be 2.8% in the assay on Rattus norvegicus [14]; 1.2% in the assay with Rattus norvegicus [15]; 9.5% with Rattus norvegicus [16]; 20.5% in the assay with Rattus norvegicus [17]; 17.7% in the assay with Rattus norvegicus [18]; 6.6% with Rattus norvegicus [19]. Moreover, the inhibition in vivo at 15 mg/kg was found to be 2.1% in the assay on Rattus norvegicus [20] and 10.1% in the assay with Rattus norvegicus [21]. In addition, the MIC in the assay with Pseudomonas aeruginosa [1], against Klebsiella pneumoniae [2], in the assay with Escherichia coli [8] and against Staphylococcus aureus [10] was 30 µg each time. Further, the Activity with Mus musculus [3] came to 57.1%; in the assay with Mus musculus [7], 110.44%. Further, the zone of inhibition at 50 µg/disc in the assay on Escherichia coli [4] is 20 mm; in the assay with Klebsiella pneumoniae [5], 22 mm; in the assay on Staphylococcus aureus [9], 21 mm; in the assay on Pseudomonas aeruginosa [11], 22 mm. Further, the Time is 7.62 s in the assay on Mus musculus [6], 6.74 s with Mus musculus [12] and 5.14 s in the assay with Mus musculus [13].

With `NNc1nc2nc3c(c(-c4ccccc4)c2c(=O)[nH]1)CCCC3`, the inhibition in vivo at 15 mg/kg with Rattus norvegicus [14] stood at 21.8%; in the assay on Rattus norvegicus [15], 20.8%; with Rattus norvegicus [16] it was 18.6%; in the assay on Rattus norvegicus [17], 40.1%; in the assay with Rattus norvegicus [18], 53.5%; with Rattus norvegicus [19], 51.1%. Further, the results for the inhibition in vivo at 15 mg/kg with Rattus norvegicus [20] and in the assay on Rattus norvegicus [21] were 35.7% and 30.5%, respectively. Besides, the Activity amounted to 52.9% in the assay on Mus musculus [3] and 102.32% in the assay with Mus musculus [7]. For the same compound, the zone of inhibition at 50 µg/disc with Escherichia coli [4] worked out at 13 mm; with Klebsiella pneumoniae [5], 13 mm; with Staphylococcus aureus [9], 11 mm; in the assay on Pseudomonas aeruginosa [11], 15 mm. For the same compound, the values for the Time with Mus musculus [6], in the assay on Mus musculus [12] and with Mus musculus [13] were 12 s, 10.61 s and 7.54 s, respectively.

Regarding `Cc1cc(C)n(-c2nc3nc4c(c(-c5ccccc5)c3c(=O)[nH]2)CCCC4)n1`, the inhibition in vivo at 15 mg/kg was determined as 0.1% with Rattus norvegicus [14]; 0.9% with Rattus norvegicus [15]; 0.8% in the assay on Rattus norvegicus [16]; 1.7% in the assay with Rattus norvegicus [17]; 14.5% with Rattus norvegicus [18]; 0.1% in the assay on Rattus norvegicus [19]. For the same compound, the inhibition in vivo at 15 mg/kg with Rattus norvegicus [20] was found to be 1.5%; in the assay with Rattus norvegicus [21], 10.5%. Moreover, the zone of inhibition at 50 µg/disc was 9 mm in the assay on Nakaseomyces glabratus; 9 mm in the assay with Candida albicans; 19 mm in the assay on Escherichia coli [4]; 20 mm in the assay on Klebsiella pneumoniae [5]; 21 mm in the assay with Staphylococcus aureus [9]; 22 mm in the assay with Pseudomonas aeruginosa [11]. Further, the MIC in the assay on Pseudomonas aeruginosa [1], in the assay on Klebsiella pneumoniae [2], against Escherichia coli [8] and against Staphylococcus aureus [10] was 30 µg in each case. For the same compound, the Activity was found to be 59.2% with Mus musculus [3] and 114.51% in the assay with Mus musculus [7]. Moreover, the results for the Time with Mus musculus [6], in the assay on Mus musculus [12] and in the assay on Mus musculus [13] were 11.5 s, 10.15 s and 8.93 s, respectively.

On to `O=c1c2c(-c3ccccc3)c3c(nc2nc2[nH]nnn12)CCCC3`, for which the MIC in the assay on Pseudomonas aeruginosa [1], against Klebsiella pneumoniae [2], against Escherichia coli [8] and against Staphylococcus aureus [10] was 30 µg in each case. Moreover, the Activity was 14% in the assay with Mus musculus [3] and 27.07% in the assay with Mus musculus [7]. Moreover, the zone of inhibition at 50 µg/disc in the assay on Escherichia coli [4] was found to be 18 mm; in the assay with Klebsiella pneumoniae [5] it was 16 mm; in the assay on Staphylococcus aureus [9], 17 mm; in the assay with Pseudomonas aeruginosa [11], 22 mm. For the same compound, the values for the Time in the assay on Mus musculus [6], with Mus musculus [12] and in the assay with Mus musculus [13] were 10.08 s, 10.78 s and 9.16 s, respectively.
